Test results reported in ChEMBL document CHEMBL4196009, “Novel vitexin-inspired scaffold against leukemia” (Eur J Med Chem, 2018).
Active and inactive are the calls of the source. No cut-off for these calls is given here.

Columns and labels:
KOPN-8 [1] = test: Induction of apoptosis in human KOPN8 cells assessed as early apoptotic cells at 2 uM after 24 hrs by Annexin V-FITC/propidium iodide staining-based flow cytometry (reference value: 0.1%); format: functional
KOPN-8 [2] = test: Induction of apoptosis in human KOPN8 cells assessed as late apoptotic cells at 2 uM after 24 hrs by Annexin V-FITC/propidium iodide staining-based flow cytometry (reference value: 9.5%); format: functional
KOPN-8 [3] = test: Induction of apoptosis in human KOPN8 cells assessed as viable cells at 2 uM after 24 hrs by Annexin V-FITC/propidium iodide staining-based flow cytometry (reference value: 85.2%); format: functional; conditions: KOPN-8, 24 h, read-out: Activity
KOPN-8 [4] = test: Induction of apoptosis in human KOPN8 cells assessed as necrotic cells at 2 uM after 24 hrs by Annexin V-FITC/propidium iodide staining-based flow cytometry (reference value: 0.2%); format: functional
SUP-B15 [5] = test: Induction of apoptosis in human SUP-B15 cells assessed as early apoptotic cells at 2 uM after 24 hrs by Annexin V-FITC/propidium iodide staining-based flow cytometry (reference value: 0.1%); format: functional
SUP-B15 [6] = test: Induction of apoptosis in human SUP-B15 cells assessed as late apoptotic cells at 2 uM after 24 hrs by Annexin V-FITC/propidium iodide staining-based flow cytometry (reference value: 2.2%); format: functional
SUP-B15 [7] = test: Induction of apoptosis in human SUP-B15 cells assessed as viable cells at 2 uM after 24 hrs by Annexin V-FITC/propidium iodide staining-based flow cytometry (reference value: 82.8%); format: functional; conditions: SUP-B15, 24 h, read-out: Activity
SUP-B15 [8] = test: Induction of apoptosis in human SUP-B15 cells assessed as necrotic cells at 2 uM after 24 hrs by Annexin V-FITC/propidium iodide staining-based flow cytometry (reference value: 9.2%); format: functional
KOPN-8 [9] = test: Cell cycle arrest in human KOPN8 cells assessed as accumulation at G0/G1 phase at 2 uM after 24 hrs by propidium iodide staining-based flow cytometry (reference value: 24.77%); format: functional
KOPN-8 [10] = test: Cell cycle arrest in human KOPN8 cells assessed as accumulation at G2/M phase at 2 uM after 24 hrs by propidium iodide staining-based flow cytometry (reference value: 9.67%); format: functional
KOPN-8 [11] = test: Cell cycle arrest in human KOPN8 cells assessed as accumulation at S phase at 2 uM after 24 hrs by propidium iodide staining-based flow cytometry (reference value: 66.56%); format: functional
MDA-MB-231 [12] = test: Cell cycle arrest in human MDA-MB-231 cells assessed as accumulation at G0/G1 phase at 2.5 uM after 24 hrs by propidium iodide staining-based flow cytometry (reference value: 70.47%); format: functional
MDA-MB-231 [13] = test: Cell cycle arrest in human MDA-MB-231 cells assessed as accumulation at G2/M phase at 2.5 uM after 24 hrs by propidium iodide staining-based flow cytometry (reference value: 9.38%); format: functional
MDA-MB-231 [14] = test: Cell cycle arrest in human MDA-MB-231 cells assessed as accumulation at S phase at 2.5 uM after 24 hrs by propidium iodide staining-based flow cytometry (reference value: 20.15%); format: functional
KOPN-8 [15] = test: Antiproliferative activity against human KOPN8 cells after 72 hrs by CelTiter-Glo assay; format: functional, cell-based; conditions: KOPN-8, 72 h
SEM cells = test: Antiproliferative activity against human SEM cells after 72 hrs by CelTiter-Glo assay; format: functional, cell-based
SUP-B15 [16] = test: Antiproliferative activity against human SUP-B15 cells after 72 hrs by CelTiter-Glo assay; format: functional, cell-based; conditions: SUP-B15, 72 h
UoC-B1 = test: Antiproliferative activity against human UOCB1 cells after 72 hrs by CelTiter-Glo assay; format: functional, cell-based; conditions: UoC-B1, 72 h
HepG2 = test: Antiproliferative activity against human HepG2 cells after 72 hrs by CelTiter-Glo assay; format: functional, cell-based; conditions: HepG2, 72 h
BJ = test: Antiproliferative activity against human BJ cells after 72 hrs by CelTiter-Glo assay; format: cell-based
MDA-MB-231 [17] = test: Cell cycle arrest in human MDA-MB-231 cells assessed as accumulation at G0/G1 phase at 5 uM after 24 hrs by propidium iodide staining-based flow cytometry (reference value: 70.47%); format: functional
MDA-MB-231 [18] = test: Cell cycle arrest in human MDA-MB-231 cells assessed as accumulation at G2/M phase at 5 uM after 24 hrs by propidium iodide staining-based flow cytometry (reference value: 9.38%); format: functional
MDA-MB-231 [19] = test: Cell cycle arrest in human MDA-MB-231 cells assessed as accumulation at S phase at 5 uM after 24 hrs by propidium iodide staining-based flow cytometry (reference value: 20.15%); format: functional
KOPN-8 [20] = test: Induction of apoptosis in human KOPN8 cells assessed as upregulation of cleaved PARP level at 0.5 uM after 3 to 24 hrs by Western blot analysis; format: functional, cell-based
In short: (§1)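 KOPN-8 cells were exposed to compound for 3 h and 24 h, with or without N-acetylcysteine added to a parallel set as antioxidant. Lysates were analysed by Western blot for cleaved PARP, Mcl-1, Ser-2-phosphorylated RNAPII CTD, cMyc, total Rb and pRb. Signals were compared against controls for dose-dependent change.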

KOPN-8 [21] = test: Induction of apoptosis in human KOPN8 cells assessed as upregulation of cleaved PARP level at 0.5 uM pre-treated with NAC for 1 hr and measured after 3 to 24 hrs by Western blot analysis; format: functional, cell-based; in short: as §1
KOPN-8 [22] = test: Induction of apoptosis in human KOPN8 cells assessed as effect on Mcl-1 level at 0.5 uM after 3 hrs by Western blot analysis relative to control; format: functional
Homo sapiens [23] = species: Homo sapiens; test: Inhibition of RNA polymerase 2 C-terminal domain phosphorylation at Ser2 residue in human KOPN8 cells at 0.5 uM after 3 hrs by Western blot analysis relative to control; format: cell-based; in short: as §1
Homo sapiens [24] = species: Homo sapiens; test: Inhibition of RNA polymerase 2 C-terminal domain phosphorylation at Ser2 residue in human KOPN8 cells at 0.5 uM after 24 hrs by Western blot analysis; format: cell-based; in short: as §1
KOPN-8 [25] = test: Effect on c-Myc expression in human KOPN8 cells at 0.5 uM after 3 hrs by Western blot analysis relative to control; format: functional
[26] = molecular target: T1, Retinoblastoma-associated protein (Homo sapiens) (UniProt P06400); test: Inhibition of Rb phosphorylation in human KOPN8 cells assessed as ratio of phosphorylated Rb to total Rb levels at 0.5 uM after 3 hrs by Western blot analysis relative to control; format: cell-based
T1 sequence (whole entry): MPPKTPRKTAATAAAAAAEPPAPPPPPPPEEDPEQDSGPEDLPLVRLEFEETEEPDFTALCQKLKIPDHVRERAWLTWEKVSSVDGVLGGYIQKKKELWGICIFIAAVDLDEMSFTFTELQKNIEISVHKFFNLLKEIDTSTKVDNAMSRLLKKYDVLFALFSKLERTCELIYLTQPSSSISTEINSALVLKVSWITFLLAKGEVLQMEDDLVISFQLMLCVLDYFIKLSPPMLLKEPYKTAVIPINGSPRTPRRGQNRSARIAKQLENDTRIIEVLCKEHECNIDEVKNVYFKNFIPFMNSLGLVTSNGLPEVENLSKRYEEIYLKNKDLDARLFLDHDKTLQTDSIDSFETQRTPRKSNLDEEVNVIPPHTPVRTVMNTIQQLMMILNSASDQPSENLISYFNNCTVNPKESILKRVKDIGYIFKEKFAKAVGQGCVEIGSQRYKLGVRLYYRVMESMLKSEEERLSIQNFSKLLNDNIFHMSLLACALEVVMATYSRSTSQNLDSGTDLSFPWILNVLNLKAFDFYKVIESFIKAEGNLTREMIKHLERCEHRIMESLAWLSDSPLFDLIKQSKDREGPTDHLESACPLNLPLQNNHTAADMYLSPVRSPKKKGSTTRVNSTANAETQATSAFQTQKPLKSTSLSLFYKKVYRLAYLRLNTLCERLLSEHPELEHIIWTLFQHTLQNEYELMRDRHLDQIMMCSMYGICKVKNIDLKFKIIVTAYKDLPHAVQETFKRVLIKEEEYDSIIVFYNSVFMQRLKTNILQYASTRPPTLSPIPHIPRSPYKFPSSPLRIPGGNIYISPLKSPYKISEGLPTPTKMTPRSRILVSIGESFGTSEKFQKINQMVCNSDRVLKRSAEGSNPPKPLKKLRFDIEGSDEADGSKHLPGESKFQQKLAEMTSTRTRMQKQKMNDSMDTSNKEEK
In short: (§2)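 KOPN-8 pre-B ALL cells were treated for 3 h and 24 h, with or without N-acetyl cysteine added to a parallel set of cells as an antioxidant/ROS quencher. Lysates were analysed by Western blot for phosphorylated Rb and total Rb. The same blots also probed PARP cleavage, Mcl-1, Ser-2-phosphorylated RNAPII CTD and cMyc.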

KOPN-8 [27] = test: Induction of apoptosis in human KOPN8 cells assessed as effect on Mcl-1 level at 0.5 uM pre-treated with NAC for 1 hr and measured after 3 hrs by Western blot analysis relative to control; format: functional
KOPN-8 [28] = test: Induction of apoptosis in human KOPN8 cells assessed as effect on Mcl-1 level at 0.5 uM after 24 hrs by Western blot analysis relative to control; format: functional
KOPN-8 [29] = test: Induction of apoptosis in human KOPN8 cells assessed as effect on Mcl-1 level at 0.5 uM pre-treated with NAC for 1 hr and measured after 24 hrs by Western blot analysis relative to control; format: functional
Homo sapiens [30] = species: Homo sapiens; test: Inhibition of RNA polymerase 2 C-terminal domain phosphorylation at Ser2 residue in human KOPN8 cells at 0.5 uM pre-treated with NAC for 1 hr and measured after 3 hrs by Western blot analysis relative to control; format: cell-based; in short: as §1
Homo sapiens [31] = species: Homo sapiens; test: Inhibition of RNA polymerase 2 C-terminal domain phosphorylation at Ser2 residue in human KOPN8 cells at 0.5 uM pre-treated with NAC for 1 hr and measured after 24 hrs by Western blot analysis relative to control; format: cell-based; in short: as §1
KOPN-8 [32] = test: Effect on c-Myc expression in human KOPN8 cells at 0.5 uM pre-treated with NAC for 1 hr and measured after 3 hrs by Western blot analysis relative to control; format: functional
KOPN-8 [33] = test: Effect on c-Myc expression in human KOPN8 cells at 0.5 uM after 24 hrs by Western blot analysis relative to control; format: functional
KOPN-8 [34] = test: Effect on c-Myc expression in human KOPN8 cells at 0.5 uM pre-treated with NAC for 1 hr and measured after 24 hrs by Western blot analysis relative to control; format: functional
[35] = molecular target: T1, Retinoblastoma-associated protein (Homo sapiens); test: Inhibition of Rb phosphorylation in human KOPN8 cells assessed as ratio of phosphorylated Rb to total Rb levels at 0.5 uM pre-treated with NAC for 1 hr and measured after 3 hrs by Western blot analysis relative to control; format: cell-based; in short: as §2
[36] = molecular target: T1, Retinoblastoma-associated protein (Homo sapiens); test: Inhibition of Rb phosphorylation in human KOPN8 cells assessed as ratio of phosphorylated Rb to total Rb levels at 0.5 uM after 24 hrs by Western blot analysis relative to control; format: cell-based; in short: as §1
[37] = molecular target: T1, Retinoblastoma-associated protein (Homo sapiens); test: Inhibition of Rb phosphorylation in human KOPN8 cells assessed as ratio of phosphorylated Rb to total Rb levels at 0.5 uM pre-treated with NAC for 1 hr and measured after 24 hrs by Western blot analysis relative to control; format: cell-based; in short: as §2

CN[C@@H]1C[C@H]2O[C@@](C)([C@@H]1OC)n1c3ccccc3c3c4c(c5c6ccccc6n2c5c31)C(=O)NC4 [STAUROSPORINE]
Activity (KOPN-8 [1]): 0.2% | Activity (KOPN-8 [2]): 74.4% | viability at 2 µM (KOPN-8 [3]): 0.3% | Activity (KOPN-8 [4]): 0.1% | Activity (SUP-B15 [5]): 0.2% | Activity (SUP-B15 [6]): 44.2% | viability at 2 µM (SUP-B15 [7]): 9.8% | Activity (SUP-B15 [8]): 39.4% | Activity (KOPN-8 [9]): 49.55% | Activity (KOPN-8 [10]): 20.08% | Activity (KOPN-8 [11]): 30.37% | Activity (MDA-MB-231 [12]): 50.99% | Activity (MDA-MB-231 [13]): 6.8% | Activity (MDA-MB-231 [14]): 42.21%

CN1CC[C@H](c2c(O)cc(O)c3c(=O)cc(-c4ccccc4Cl)oc23)[C@H](O)C1 [ALVOCIDIB]
EC50 (KOPN-8 [15]): 193 nM | EC50 (SEM cells): 204 nM | EC50 (SUP-B15 [16]): > 86200 nM | EC50 (UoC-B1): 208 nM | EC50 (HepG2): 146 nM | EC50 (BJ): > 86200 nM | Activity (MDA-MB-231 [17]): 66.03% | Activity (MDA-MB-231 [18]): 16.47% | Activity (MDA-MB-231 [19]): 17.5% | Activity (KOPN-8 [20]): Active | Activity (KOPN-8 [21]): Active | fold change (FC) (KOPN-8 [22]): 0.2 | fold change (FC) (Homo sapiens [23]): 0.4 | fold change (FC) (Homo sapiens [24]): 0 | fold change (FC) (KOPN-8 [25]): 0.2 | fold change (FC) [26]: 0.9 | fold change (FC) (KOPN-8 [27]): 0.2 | fold change (FC) (KOPN-8 [28]): 0 | fold change (FC) (KOPN-8 [29]): 0 | fold change (FC) (Homo sapiens [30]): 0.6 | fold change (FC) (Homo sapiens [31]): 0 | fold change (FC) (KOPN-8 [32]): 0.2 | fold change (FC) (KOPN-8 [33]): 0 | fold change (FC) (KOPN-8 [34]): 0 | fold change (FC) [35]: 1.1 | fold change (FC) [36]: 1 | fold change (FC) [37]: 1.1
